Rev-erbA mod: modulates human Rev-erb alpha binding to DNA | 0.79% of 370,000 active | AID 1259318 | Rev-erbα–FITC-DNA binding, fluorescence polarization, 90 min | activity, % at 10 µM;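 active = activity above about 14%, limit read from the data; passing the limit was not always enough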;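 note: 0% = DMSO wells with 35 nM protein and 100% = DMSO wells with 750 nM protein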
Target sequence (P20393 whole entry, looked up): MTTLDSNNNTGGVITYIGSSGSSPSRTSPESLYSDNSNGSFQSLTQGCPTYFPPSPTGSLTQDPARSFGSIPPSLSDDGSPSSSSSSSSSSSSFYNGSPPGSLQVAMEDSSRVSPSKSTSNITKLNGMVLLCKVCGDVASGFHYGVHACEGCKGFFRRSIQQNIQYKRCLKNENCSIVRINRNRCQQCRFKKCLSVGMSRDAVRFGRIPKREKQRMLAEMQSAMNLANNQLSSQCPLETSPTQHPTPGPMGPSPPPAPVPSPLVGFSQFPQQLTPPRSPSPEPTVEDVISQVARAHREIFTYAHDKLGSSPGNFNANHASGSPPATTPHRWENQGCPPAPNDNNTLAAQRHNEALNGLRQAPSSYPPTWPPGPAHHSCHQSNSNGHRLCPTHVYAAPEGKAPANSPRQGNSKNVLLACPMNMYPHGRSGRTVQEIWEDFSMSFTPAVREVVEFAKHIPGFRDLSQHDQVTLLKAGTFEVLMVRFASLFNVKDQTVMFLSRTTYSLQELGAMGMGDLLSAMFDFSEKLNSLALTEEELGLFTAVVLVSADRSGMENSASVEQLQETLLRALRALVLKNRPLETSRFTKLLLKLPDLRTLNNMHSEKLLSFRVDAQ
NR2E3 ag-1: agonists of human nuclear receptor NR2E3; Q9Y5X4; GST-NR2E3/biotin-RetCOR TR-FRET, 1536-well; inhibition of corepressor binding, % at 4.78 µM; 0.12% of 320,000 active;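 active = percent inhibition above the cutoff of mean plus 3 SD of all tested compounds, set per screening campaign, cut at about 20% in these data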;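 note: 0% = DMSO wells and 100% = biotin wells as full block of FRET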
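System: GST-NR2E3 and biotin-RetCOR proteins; probe or stimulus: 7 nM biotin-RetCOR; doses: compound at 4.8 µM, single dose; schedule: Compound–protein incubation for 5 h at 4 °C; detection: time-resolved FRET; read-out: percent inhibition; controls: biotin wells as high control, 0.6% DMSO wells as low control; format: 1536-well plates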
NR2E3 ag-2: human photoreceptor-specific nuclear receptor agonism; Q9Y5X4; CHO-S Gal4-NCOR/VP16-NR2E3 two-hybrid, luciferase; inhibition of corepressor binding, % at 3.98 µM; 0.35% of 360,000 active; AID 602229;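 active = inhibition above the mean of all tested compounds plus 3 SD, cut at about 70% in these data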;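 note: 0% = DMSO with NR2E3 transfected cells and 100% = cells lacking NR2E3 construct; higher means lower luciferase signal from less NR2E3 corepressor binding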
MC4R ag barr: activates human MC4R beta-arrestin recruitment; P32245; U2OS MC4R beta-arrestin complementation, luminescence; percent of melanotan II response, DMSO zero; activation, % at 8.9 µM; 0.98% of 360,000 active;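 active = activation above a per-plate cutoff, the mean activation of sample wells on that plate plus 3 SD, cut at about 8% in these data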
PG9 binder: PG9 antibody binding by small molecule | TR-FRET gp120-PG9 antibody binding | inhibition, % at 6.7 µM | 0.43% of 360,000 active | AID 624416; in the data active = inhibition above about 8.5%
MC4R antag cAMP: human MC4R antagonism in cAMP assay. P32245. MC4R-expressing cells, MTII-stimulated cAMP, LANCE TR-FRET. inhibition, % at 6.5 µM. 0.48% of 360,000 active. AID 540295;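 active = inhibition above its plate's cutoff, the mean of tested wells on that plate plus 3 SD, cut at about 29% in these data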;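 note: 0% = Melanotan II alone and 100% = Melanotan II plus saturating MCL0020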
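Assay system: human MC4R-expressing U2OS cells; reagent: Melanotan II stimulation of cells; dosing: 6.5 µM single dose; timing: compound 30 min, challenge 1 h, detection 1 h; signal: TR-FRET cAMP assay; replicates: one well per compound, no replicates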
U2OS cAMP counter: counter-screen for MC4R antagonists: nonselective cAMP signaling inhibitors; shares compounds with MC4R antag cAMP; parental U2OS, forskolin cAMP, LANCE TR-FRET; inhibition, % at 6.5 µM; 26% of 1,600 active; AID 602193;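 active = mean inhibition over triplicates above the low-control well mean plus 3 SD, set per campaign, cut at about 13% in these data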;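 note: signal is single emission at 671 nm which falls as cellular cAMP rises; 0% = forskolin-stimulated wells and 100% = buffer without forskolin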
MC4R cAMP antag: human MC4R cAMP antagonism confirmation. shares compounds with MC4R antag cAMP. MC4R-expressing cells, MTII-stimulated cAMP, TR-FRET. inhibition, % at 6.5 µM. 27% of 1,600 active. AID 602195; in the data active = inhibition above about 29%;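 note: 0% = agonist stimulated wells alone and 100% = agonist stimulated wells plus saturating reference antagonist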
Starred values were filed as active, the others as inactive. Hits are enriched below; roughly 2.7% of the tested compounds scored in any of these assays.

What do the screens show for `COc1c(Cl)cnn(-c2ccc(C)cc2)c1=O`?
Rev-erbA mod: -4; NR2E3 ag-1: 1; NR2E3 ag-2: -10; MC4R ag barr: -1; PG9 binder: 0; MC4R antag cAMP: 34*; U2OS cAMP counter: 12; MC4R cAMP antag: 13

What do the screens show for `Oc1ccc2cccnc2c1`?
Rev-erbA mod: -2; NR2E3 ag-1: 2; NR2E3 ag-2: 0; MC4R ag barr: 0; PG9 binder: 0; MC4R antag cAMP: -3

What do the screens show for `O=C(CSc1nc2ccccc2n1CCc1ccccc1)N1CCOCC1`?
Rev-erbA mod: -1; NR2E3 ag-1: 2; NR2E3 ag-2: -19; MC4R ag barr: -1; PG9 binder: 0; MC4R antag cAMP: 33*; U2OS cAMP counter: 0; MC4R cAMP antag: 10

Results for O=[N+]([O-])c1cccc(/C=N/n2c(C3CCCCC3)n[nH]c2=S)c1 ?
Rev-erbA mod: 5; NR2E3 ag-1: -2; NR2E3 ag-2: 0; MC4R ag barr: 0; PG9 binder: 0; MC4R antag cAMP: 18

Results for FC(F)Sc1ccc(NC(=S)NCc2ccccc2)cc1 ?
Rev-erbA mod: 14; NR2E3 ag-1: 1; NR2E3 ag-2: -7; MC4R ag barr: 2; PG9 binder: 0; MC4R antag cAMP: 10

How did CCOc1ccccc1OCC(=O)Oc1ccc(C)c(C)c1 do in these assays?
Rev-erbA mod: 1; NR2E3 ag-1: 0; NR2E3 ag-2: -24; MC4R ag barr: 3; PG9 binder: -3; MC4R antag cAMP: 29*; U2OS cAMP counter: 4; MC4R cAMP antag: 3

How did COc1ccc(C2C/C(=N\O)C(C)(C)O2)cc1 (centres undefined) do in these assays?
Rev-erbA mod: -8; NR2E3 ag-1: -2; NR2E3 ag-2: -2; MC4R ag barr: 0; PG9 binder: -2; MC4R antag cAMP: 1

Results for Cn1ccsc1=NC(=O)c1ccc(S(C)(=O)=O)c([N+](=O)[O-])c1 ?
Rev-erbA mod: 1; NR2E3 ag-1: 5; NR2E3 ag-2: 1; MC4R ag barr: -4; PG9 binder: -1; MC4R antag cAMP: 33*; U2OS cAMP counter: 7; MC4R cAMP antag: 31*

What do the screens show for `O=C(COC(=O)c1ccccc1C(=O)c1ccc(Cl)c([N+](=O)[O-])c1)NC1CCCCCC1`?
Rev-erbA mod: -3; NR2E3 ag-1: -1; NR2E3 ag-2: -6; MC4R ag barr: -3; PG9 binder: 0; MC4R antag cAMP: 64*; U2OS cAMP counter: 12; MC4R cAMP antag: 31*

What do the screens show for `CCOC(=O)Cc1csc(NC(=O)COc2ccc(N(C)S(=O)(=O)c3ccc(C)cc3)cc2)n1`?
Rev-erbA mod: 8; NR2E3 ag-1: 2; NR2E3 ag-2: -22; MC4R ag barr: -1; PG9 binder: 2; MC4R antag cAMP: 9

What do the screens show for `Cc1ccc(S(=O)(=O)NCC(=O)NCC(=O)OCc2c(F)cccc2Cl)cc1`?
Rev-erbA mod: -1; NR2E3 ag-1: 0; NR2E3 ag-2: 2; MC4R ag barr: -2; PG9 binder: 0; MC4R antag cAMP: 33*; U2OS cAMP counter: 27*; MC4R cAMP antag: 40*

What do the screens show for `COc1ccc(-c2cc(-c3cccs3)c(C#N)c(SCC(=O)NCc3ccco3)n2)cc1`?
NR2E3 ag-1: 2; NR2E3 ag-2: -67; MC4R ag barr: -1; MC4R antag cAMP: -13

How did CCOC(=O)c1c(NC(=O)COc2cccc3c2CCN(C)C3=O)sc2c1CCC2 do in these assays?
Rev-erbA mod: -1; NR2E3 ag-1: 0; NR2E3 ag-2: -5; MC4R ag barr: 8.7*; PG9 binder: -2; MC4R antag cAMP: 30*; U2OS cAMP counter: 9; MC4R cAMP antag: 51*

How did CC1CCN(c2ccc3c(c2)S(=O)(=O)c2cccc(C(=O)O)c2C3=O)CC1 do in these assays?
Rev-erbA mod: 10; NR2E3 ag-2: -57; MC4R ag barr: -2; PG9 binder: -1; MC4R antag cAMP: 3

What do the screens show for `COc1ccc(CCNc2ccc(N3C(=O)CC(C)C3=O)cc2[N+](=O)[O-])cc1` (centres undefined)?
Rev-erbA mod: 13; NR2E3 ag-1: 1; NR2E3 ag-2: -7; MC4R ag barr: -1; PG9 binder: 0; MC4R antag cAMP: 2

Results for CCOC(=O)c1c(NC(=O)CCC(=O)O)sc2c1CC(C)(C)OC2 ?
Rev-erbA mod: -4; NR2E3 ag-1: 6; NR2E3 ag-2: -13; MC4R ag barr: -1; PG9 binder: -4; MC4R antag cAMP: 33*; U2OS cAMP counter: 2; MC4R cAMP antag: -2

How did Cc1ccc(-n2c(SCC(=O)NN=Cc3ccc(-c4ccccc4)cc3)nnc2-c2ccccc2)cc1 do in these assays?
Rev-erbA mod: -5

What do the screens show for `Cc1ccc(-c2cnc3n2CCCCC3)cc1`?
Rev-erbA mod: 3; NR2E3 ag-1: 4; NR2E3 ag-2: -10; MC4R ag barr: 3; PG9 binder: 0; MC4R antag cAMP: 33*; U2OS cAMP counter: -3; MC4R cAMP antag: -8

How did O=C(Nc1cc(Cl)ccc1-n1cncn1)c1cc(F)c(F)c(F)c1F do in these assays?
Rev-erbA mod: 2; NR2E3 ag-1: -1; NR2E3 ag-2: -27; MC4R ag barr: 1; PG9 binder: 1; MC4R antag cAMP: 31*; U2OS cAMP counter: 24*; MC4R cAMP antag: 50*

How did CSCCC(NC(=O)c1ccc([N+](=O)[O-])cc1Cl)C(=O)OCC(=O)C12CC3CC(CC(C3)C1)C2 (centres undefined) do in these assays?
Rev-erbA mod: 8; NR2E3 ag-1: 4; NR2E3 ag-2: -20; MC4R ag barr: 2; PG9 binder: -2; MC4R antag cAMP: 33*; U2OS cAMP counter: -3; MC4R cAMP antag: 2

What do the screens show for `Cc1ccc(C)c(NC(=O)COC(=O)c2cccc3c2C(=O)c2ccccc2C3=O)c1`?
Rev-erbA mod: 4; NR2E3 ag-1: 2; NR2E3 ag-2: 15; MC4R ag barr: -1; PG9 binder: -2; MC4R antag cAMP: 33*; U2OS cAMP counter: 0; MC4R cAMP antag: 25

Results for COC(=O)CSc1nnc(-c2ccc(S(=O)(=O)N3CCC(C)CC3)cc2)o1 ?
Rev-erbA mod: -3; NR2E3 ag-1: 0; NR2E3 ag-2: -18; MC4R ag barr: -1; PG9 binder: 1; MC4R antag cAMP: 22

Source: PubChem BioAssay (several laboratories)
